Measurements published in ChEMBL document CHEMBL4732200, “Synthesis and antiviral activity of a series of novel quinoline derivatives as anti-RSV or anti-IAV agents” (Eur J Med Chem, 2021).
Active and inactive are the calls of the source. The calls are words filed in the database; no cut-off is given here.

Key:
[1] = test system: Respiratory syncytial virus; assay: Antiviral activity against RSV Long expressing mGFP infected in HEp-2 cells assessed as reduction in viral replication after 48 hrs by MTS assay; type: functional, organism-based; conditions: human respiratory syncytial virus, HEp-2, 48 h
How it was run: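 HEp-2 cells plated in 96-well plates; after 24 h, virus alone or virus plus compound added; 48 h incubation. MTS (2 mg/ml) added for 3 h at 37 °C, 5% CO2; absorbance read at 490 nm. Controls were mock-treated cells (uninfected, or infected without compound), with cell activity set as 100%.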

[2] = Cytotoxicity against human HEp-2 cells assessed as reduction in cell viability after 48 hrs by MTS assay; type: cell-based
[3] = Selectivity index, ratio of CC50 for cytotoxicity against human HEp-2 cells to IC50 for antiviral activity against RSV Long expressing mGFP infected in HEp-2 cells; type: toxicity, cell-based; conditions: read-out: Ratio CC50/IC50
Influenza A virus [4] = assay: Antiviral activity against Influenza A virus A/WSN/33(H1N1) infected in human HEK-293T cells assessed as inhibition of viral replication after 48 hrs by CCK-8 assay; type: functional, organism-based; conditions: A/WSN/1933(H1N1)
HEK-293T = assay: Cytotoxicity against human HEK-293T cells assessed as reduction in cell viability after 48 hrs by CCK-8 assay; type: cell-based
How it was run: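 Cytotoxicity in 293T cells in 96-well plates incubated with compounds at six concentrations (top 200) for 48 h. CCK-8 solution added and OD read at 450 nm. DMSO-only cells served as control.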

[5] = Selectivity index, ratio of CC50 for cytotoxicity against human HEK-293T cells to IC50 for antiviral activity against Influenza A virus A/WSN/33(H1N1) […] cells; type: toxicity, cell-based; conditions: read-out: Ratio CC50/IC50
[6] = test system: Respiratory syncytial virus; assay: Potency index, ratio of ribavirin IC50 to test compound IC50 for antiviral activity against RSV Long expressing mGFP infected in HEp-2 cells; type: functional
Influenza A virus [7] = assay: Antiviral activity against Influenza A virus A/WSN/33(H1N1) infected in human HEK-293T cells assessed as inhibition of viral replication at 10 uM after 48 hrs by CCK-8 assay relative to control; type: functional, A/WSN/1933(H1N1); set-up: scale not given: the % may be the effect or the level left
Influenza A virus [8] = assay: Potency index, ratio of ribavirin IC50 to test compound IC50 for antiviral activity against Influenza A virus A/WSN/33(H1N1) infected in human HEK-293T cells; type: functional, A/WSN/1933(H1N1)
Influenza A virus [9] = assay: Antiviral activity against Influenza A virus A/WSN/33(H1N1) infected in human A549 cells assessed as inhibition of viral replication at 10 uM after 2 to 6 hrs; type: functional, organism-based; conditions: A/WSN/1933(H1N1), time 2-6 hrs
[10] = (§1) Inhibition of Influenza A virus A/WSN/33(H1N1) RNA polymerase expressed in HEK-293T cells after 24 hrs by dual luciferase reporter gene assay; type: cell-based, HEK293T
How it was run: (§2)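 HEK293T cells transfected with pCAGGS plasmids for PB2, PB1, PA and NP, plus a pol-driven firefly luciferase reporter and SV40-Renilla, with or without compound at the indicated concentrations. vRNA transcription read as firefly and Renilla luciferase at 24 h post-transfection.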

HEK293T = assay: as §1; type: cell-based; how it was run: as §2

Row | Structure (SMILES) | IC50 [1] | CC50 at 48 h [2] | selectivity ratio [3] | IC50 (Influenza A virus [4]) | IC50 (HEK-293T) | selectivity ratio [5] | Ratio IC50 [6] | Activity (Influenza A virus [7]) | Ratio IC50 (Influenza A virus [8]) | Activity (Influenza A virus [9]) | IC50 [10] | inhibition (HEK293T)
1 | c1cc(OCCCCCN2CCOCC2)c2nc(N3CCCC3)ccc2c1 | 31.3 µM | 173 µM | 5.52 | 32.4 µM | > 100 µM | > 3.08 |  |  |  |  |  | 
2 | CC(C)(C)OC(=O)N[C@H]1CCN(c2ccc3cccc(OCC(=O)NCc4ccccc4)c3n2)C1 | 4.57 µM | 43.8 µM | 9.59 | 5.11 µM | 58 µM | 11.3 | 2.5 | >70% |  |  |  | 
3 | CN1CCN(c2ccc3cccc(OCC(=O)NCc4ccccc4)c3n2)CC1 | 19.3 µM | 264 µM | 13.7 | 9.87 µM | > 100 µM | > 10.1 |  |  |  |  |  | 
4 | O=C(COc1cccc2ccc(N3CCCC3)nc12)NCc1ccco1 | 22.9 µM | 249 µM | 10.9 |  |  |  |  |  |  |  |  | 
5 | O=C(COc1cccc2ccc(N3CCCC3)nc12)NCc1ccc(F)cc1 | 4.41 µM | 2130 µM | 483 |  |  |  | 2.5 |  |  |  |  | 
6 | CCOc1ccccc1NC(=O)COc1cccc2ccc(N3CCCC3)nc12 | 33.2 µM | 1040 µM | 31.5 |  |  |  |  |  |  |  |  | 
7 | O=C(COc1cccc2ccc(N3CCCC3)nc12)NC12CC3CC(CC(C3)C1)C2 |  |  |  | 11.5 µM | > 100 µM | > 8.73 |  |  |  |  |  | 
8 | CS(=O)(=O)c1ccc(CNC(=O)COc2cccc3ccc(N4CCCC4)nc23)cc1 | 221 µM | 1360 µM | 6.14 |  |  |  |  |  |  |  |  | 
9 | O=C(COc1cccc2ccc(N3CCCC3)nc12)NCc1ccc(C(F)(F)F)cc1 | 27.8 µM | 327 µM | 11.8 | 36.1 µM | > 100 µM | > 2.77 |  |  |  |  |  | 
10 | CC(C)(C)OC(=O)N[C@@H]1CCN(c2ccc3cccc(OCC(=O)NCc4ccccc4)c3n2)C1 | 35.3 µM | 58.6 µM | 1.66 | 4.99 µM | 49.9 µM | 9.99 |  | >70% |  |  |  | 
11 | CNc1ccc2cccc(OCC(=O)NCc3ccccc3)c2n1 | 10.3 µM | 94.8 µM | 9.2 |  |  |  |  |  |  |  |  | 
12 | COc1cccc(CNC(=O)COc2cccc3ccc(N4CCCC4)nc23)c1 | 6.93 µM | 74.3 µM | 10.7 |  |  |  | 2.5 |  |  |  |  | 
13 | O=C(COc1cccc2ccc(Cl)nc12)NCc1ccccc1 | 20.7 µM | 528 µM | 25.6 |  |  |  |  |  |  |  |  | 
14 | CCOC(=O)COc1cccc2ccc(N3CCCC3)nc12 | 16.4 µM | 826 µM | 50.3 |  |  |  |  |  |  |  |  | 
15 | O=C(COc1cccc2ccc(N3CCCCC3)nc12)NCc1ccccc1 | 26.1 µM | 1740 µM | 66.7 |  |  |  |  |  |  |  |  | 
16 | NC(=O)c1ncn([C@@H]2O[C@H](CO)[C@@H](O)[C@H]2O)n1 [RIBAVIRIN] | 17.3 µM | 3040 µM | 175 |  | > 100 µM | > 6.51 |  |  |  |  |  | 

Row | Structure (SMILES) | IC50 [1] | CC50 at 48 h [2] | selectivity ratio [3] | IC50 (Influenza A virus [4]) | IC50 (HEK-293T) | selectivity ratio [5] | Ratio IC50 [6] | Activity (Influenza A virus [7]) | Ratio IC50 (Influenza A virus [8]) | Activity (Influenza A virus [9]) | IC50 [10] | inhibition (HEK293T)
17 | CN(C)c1ccc2cccc(OCC(=O)NCc3ccccc3)c2n1 | 3.1 µM | 168 µM | 54.1 | 14.2 µM | > 100 µM | > 7.02 | 2.5 |  |  |  |  | 
18 | O=C(COc1cccc2ccc(N3CCOCC3)nc12)NCc1ccccc1 | 36.1 µM | 46.2 µM | 1.28 |  |  |  |  |  |  |  |  | 
19 | CC(C)(C)OC(=O)N1CCN(c2ccc3cccc(OCC(=O)NCc4ccccc4)c3n2)CC1 | 16.9 µM | 1370 µM | 80.9 | 1.87 µM | > 100 µM | > 53.5 |  | >70% | 8.2 | Active | 1.93 µM | Dose-dependent effect
20 | COc1ccc(CNC(=O)COc2cccc3ccc(N4CCCC4)nc23)cc1 | 3.7 µM | 2490 µM | 673 |  |  |  | 2.5 |  |  |  |  | 
21 | O=C(COc1cccc2ccc(N3CCCC3)nc12)NCc1cccc(F)c1 | 2920 µM | 444 µM | 0.15 |  |  |  |  |  |  |  |  | 
22 | O=C(COc1cccc2ccc(N3CCCC3)nc12)Nc1ccccc1 | 16.5 µM | 304 µM | 18.4 |  |  |  |  |  |  |  |  | 
23 | O=C(COc1cccc2ccc(N3CCCC3)nc12)NCc1cccc(Cl)c1 | 30.2 µM | 73 µM | 2.41 |  |  |  |  |  |  |  |  | 
24 | O=C(COc1cccc2ccc(N3CCCC3)nc12)NCc1ccccc1Br | 182 µM | 312 µM | 1.71 |  |  |  |  |  |  |  |  | 
25 | O=C(COc1cccc2ccc(N3CCCC3)nc12)NCc1ccccc1 | 55.8 µM | 540 µM | 9.68 | 13.3 µM | > 100 µM | > 7.5 |  |  |  |  |  | 
26 | CCOc1ccccc1CNC(=O)COc1cccc2ccc(N3CCCC3)nc12 | 45.7 µM | 113 µM | 2.48 | 7.46 µM | > 100 µM | > 13.4 |  |  |  |  |  | 
27 | c1cc(OCCCCN2CCOCC2)c2nc(N3CCCC3)ccc2c1 | 11.6 µM | 691 µM | 59.6 |  |  |  |  |  |  |  |  | 
28 | O=C(COc1cccc2ccc(N3CCCC3)nc12)NCC1CC1 | 29 µM | 580 µM | 20 |  |  |  |  |  |  |  |  | 
29 | O=C(COc1cccc2ccc(N3CCCC3)nc12)NCc1ccc(Br)cc1 |  |  |  | 42.3 µM | > 100 µM | > 2.36 |  |  |  |  |  | 
30 | c1cc(OCCCN2CCOCC2)c2nc(N3CCCC3)ccc2c1 | 14.1 µM | 552 µM | 39.2 | 50.7 µM | > 100 µM | > 1.97 |  |  |  |  |  | 
31 | O=C(COc1cccc2ccc(N3CCCC3)nc12)NCc1ccc(Cl)cc1 | 39.2 µM | 245 µM | 6.26 |  |  |  |  |  |  |  |  | 
